# Screening results from PubChem BioAssay.
# The list is not random: actives were taken first. Their share in the collection is about 2.3%.
# TRPC6 inhibitor = blocks the mouse TRPC6 cation channel | HEK293-TRPC6, membrane potential dye, ACh-evoked depolarization; active compounds read low | Q61143 | actives 1.1% (n = 310,000) | B-score at 10 µM;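 active means B-score under library mean minus 3 SD, initial fluorescence not abnormally high, positive integrated signal ratio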;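 further: B-score derived from integrated fluorescence ratio over the kinetic read; more negative B-score means stronger inhibition of depolarization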
# TRPC4 agonist = activators of mouse TRPC4 channel | Q9QUQ5 | HEK293 TRPC4beta/mu-opioid, Fluo4 calcium fluorescence; active compounds read high | B-score at 10 µM | actives 0.49% (n = 310,000) | AID 2237;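 active means B-score above 5 SD of library B-scores, and initial fluorescence ratio not above library mean plus 5 SD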;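 further: positive B-score marks a calcium rise read as TRPC4 activation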
# Target sequence (Q9QUQ5 whole entry, looked up): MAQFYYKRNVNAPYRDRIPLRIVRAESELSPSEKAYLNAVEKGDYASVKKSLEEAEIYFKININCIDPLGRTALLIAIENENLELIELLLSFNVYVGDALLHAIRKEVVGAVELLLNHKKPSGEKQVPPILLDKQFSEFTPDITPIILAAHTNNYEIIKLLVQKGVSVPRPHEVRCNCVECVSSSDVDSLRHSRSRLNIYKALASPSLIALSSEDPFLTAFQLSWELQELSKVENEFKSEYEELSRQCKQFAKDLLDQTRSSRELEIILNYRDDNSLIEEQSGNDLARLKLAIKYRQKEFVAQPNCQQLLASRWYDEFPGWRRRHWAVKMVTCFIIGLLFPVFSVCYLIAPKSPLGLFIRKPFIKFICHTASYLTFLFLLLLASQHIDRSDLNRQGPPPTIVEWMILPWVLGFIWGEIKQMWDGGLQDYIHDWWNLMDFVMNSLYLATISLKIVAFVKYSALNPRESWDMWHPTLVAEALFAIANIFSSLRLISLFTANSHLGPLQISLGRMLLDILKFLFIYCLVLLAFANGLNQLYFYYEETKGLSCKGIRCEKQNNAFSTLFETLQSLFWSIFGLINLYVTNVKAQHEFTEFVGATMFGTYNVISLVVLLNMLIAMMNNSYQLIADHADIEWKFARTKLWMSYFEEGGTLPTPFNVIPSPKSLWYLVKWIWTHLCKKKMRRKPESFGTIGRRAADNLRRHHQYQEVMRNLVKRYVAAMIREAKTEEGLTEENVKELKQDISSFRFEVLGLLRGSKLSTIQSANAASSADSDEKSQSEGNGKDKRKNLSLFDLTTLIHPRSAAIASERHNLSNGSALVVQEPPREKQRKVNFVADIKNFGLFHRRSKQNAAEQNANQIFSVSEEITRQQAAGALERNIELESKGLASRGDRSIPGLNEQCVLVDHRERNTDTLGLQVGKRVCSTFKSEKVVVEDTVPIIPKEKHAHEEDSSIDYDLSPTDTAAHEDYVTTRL
#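 Assay system – TRPC4beta and mu-opioid receptor HEK293 stable cells · Measured by – Fluo4 fluorescence, kinetic · Schedule – dye loading 45 min room temperature, 110 s kinetic read · Read-out – B-scored integrated calcium fluorescence ratio · Controls – buffer and maximal DAMGO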
# TRPC4 potent = TRPC4 (mouse) allosteric potentiation | HEK293 TRPC4beta/mu-opioid, DAMGO EC20, Fluo-4 Ca2+ flux; active compounds read high | B-score at 10 µM | actives 0.42% (n = 310,000) | Q9QUQ5;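 active means B-score of calcium response area above 5 SD of library B-scores, with initial fluorescence ratio within 5 SD of library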;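 further: B-score of integrated fluorescence ratio over time as area under calcium response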
# TRPC6 activator = activators of mouse TRPC6 channel | actives 0.13% (n = 310,000) | HEK293-TRPC6 membrane potential dye fluorescence; active compounds read high | B-score at 10 µM | Q61143;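 active means B-score of the integrated fluorescence ratio above library mean plus 3 SD, and starting fluorescence ratio within library mean plus 5 SD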;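 further: higher score means more depolarization so channel activation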
# TRPC4 inh = blocks the mouse TRPC4 cation channel. Q9QUQ5. HEK293 TRPC4beta/mu-opioid, DAMGO-evoked Fluo4 calcium flux; active compounds read low. B-score at 10 µM. actives 0.39% (n = 300,000). AID 2247;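 active means B-score over 3 SD under the library average, no early fluorescence shift, positive overall ratio signal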
#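 Material: HEK293 cells with stable TRPC4beta plus mu-opioid receptor expression; probe or stimulus: DAMGO in two steps, submaximal then maximal; technique: Fluo4 calcium fluorescence by kinetic imaging, 5 s 1 Hz baseline; measure: integrated fluorescence ratio relative to baseline, converted to per-well B score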
# TRPC4 spec 2 = second check of whether TRPC6 inhibitors also affect mouse TRPC4; shares compounds with TRPC6 inhibitor; HEK293 TRPC4/MOR, membrane potential dye fluorescence; channel activated by saturating DAMGO dose; inhibition, % at 10 µM; actives 42% (n = 920); AID 2776;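 active means compounds whose fluorescence signal differed from control wells by over 3 SD, either direction, in both duplicate plates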
# TRPC4 spec = tests whether TRPC6 inhibitors also affect mouse TRPC4. shares compounds with TRPC6 inhibitor. HEK293 TRPC4/mu-opioid, membrane potential fluorescence. activity change, negative = inhibition, % at 10 µM. actives 61% (n = 920). AID 2777;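 active means rise or fall in signal beyond 3 SD of buffer-only wells in both replicate plates, either sign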;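 further: integrated kinetic ratio of fluorescence range over baseline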
# HEK293 MPD ctr 2-1 = second counter-screen for TRPC6 inhibitors: parental HEK293 cells. actives 31% (n = 920). parental HEK293 membrane potential dye fluorescence; maximal acetylcholine challenge after compound addition. AID 2779. shares compounds with TRPC6 inhibitor. signal change vs control, % at 10 µM;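 active means membrane potential signal moving either way by over 3 SD of the maximum-effect control, in both duplicate plates, meaning non-specific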
# HEK293 MPD ctr-1 = checks TRPC6 inhibitor effects in parental HEK293 cells | shares compounds with TRPC6 inhibitor | parental HEK293 membrane potential dye fluorescence | membrane potential signal change, % at 10 µM | actives 60% (n = 920);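 active means membrane potential signal shifting up or down by more than 3 SD of buffer-only wells, on both duplicate plates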
# HEK293 MPD ctr-2 = counter-screen for TRPC6 modulators: effect in parental HEK293 cells | shares compounds with TRPC6 inhibitor | membrane potential dye fluorescence | membrane potential signal change, % at 10 µM | actives 51% (n = 2,400) | AID 488924;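 active means membrane potential signal moves up or down beyond 5 SD from buffer-only wells, on both duplicate plates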
# HEK293 MPD ctr 2-2 = second counter-screen for TRPC6 modulators: effect in parental HEK293 cells; shares compounds with TRPC6 inhibitor; membrane potential dye fluorescence; after compound, maximal acetylcholine stimulation; inhibition, % at 10 µM; actives 14% (n = 2,400); AID 488926;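 active means membrane potential signal drops by more than 5 SD from the mean control signal, in both duplicate plates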;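 further: plate controls were acetylcholine ECmax control wells for no effect and buffer only wells for full effect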
# TRPC4 ctr mod = tests whether TRPC6 modulators also affect mouse TRPC4; shares compounds with TRPC6 inhibitor; HEK293 TRPC4/mu-opioid, membrane potential fluorescence; percent change from control (negative = decrease, positive = increase), % at 10 µM; actives 69% (n = 2,400);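 active means membrane potential signal moved up or down beyond 5 SD of buffer control wells, in both duplicate plates, actives on both sides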;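 further: plate controls were assay buffer wells for no effect and DAMGO maximal-effect wells for full effect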
# TRPC4/MOR inh 2 = second selectivity test of TRPC6 modulators against mouse TRPC4; HEK293 TRPC4/mu-opioid, membrane potential dye fluorescence; stimulated with maximal-effect DAMGO; shares compounds with TRPC6 inhibitor; inhibition, % at 10 µM; actives 55% (n = 2,400);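 active means drop in membrane potential signal beyond 5 SD of the control wells in both duplicate plates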;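 further: TRPC4 counter screen for TRPC6 hits run under conditions tuned for TRPC6 not TRPC4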
# TRPC6 block conf = confirmation of mouse TRPC6 inhibitors; shares compounds with TRPC6 inhibitor; HEK293-TRPC6, membrane potential dye, ACh-evoked depolarization; inhibition, % at 10 µM; actives 43% (n = 3,300);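 active means fluorescence ratio falls more than 5 SD below the full-stimulation control mean, in both duplicate runs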;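 further: integrated fluorescence ratio of peak minus minimum over baseline after agonist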
# TRPC6 act confirm = confirmation of mouse TRPC6 activators; actives 11% (n = 2,800); AID 488961; shares compounds with TRPC6 inhibitor; activation, % at 10 µM; HEK293-TRPC6 membrane potential dye fluorescence, FDSS;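 active means ratio signal rise beyond 5 SD above unstimulated control wells' mean, seen in both duplicate runs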;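 further: plate controls were buffer EC0 wells for no effect and acetylcholine ECmax response for full effect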
# Starred values were filed as active, the others as inactive; i = inactive; . = not tested or not shown.
SMILES,TRPC6 inhibitor,TRPC4 agonist,TRPC4 potent,TRPC6 activator,TRPC4 inh,HEK293 MPD ctr-2,HEK293 MPD ctr 2-2,TRPC4 ctr mod,TRPC4/MOR inh 2,TRPC6 block conf,TRPC6 act confirm,others
Cc1cc(Cl)ccc1C(=O)C1CCCN(C(=O)c2cc(C(C)C)no2)C1 (stereo not drawn),-6.21*,i,i,i,i,98.0%*,i,20.5%*,i,48.0%*,.,
O=C(CC1C(=O)NCCN1Cc1c(F)cccc1Cl)NCCc1ccccn1 (stereo not drawn),i,i,i,i,i,.,.,.,.,.,.,
O=C(Cn1cnc(S(=O)(=O)N2CCCC2)c1)Nc1ccc(OC(F)(F)F)cc1,i,i,i,i,i,.,.,.,.,.,.,
COc1ccc(-n2cnnc2SCC(=O)Nc2cccnc2Cl)cc1,i,i,i,i,i,.,.,.,.,.,.,
Cc1ccc(S(=O)(=O)N2CCC(=O)N(CCOC(=O)Nc3ccccc3C)CC2)cc1,i,i,i,i,i,.,.,.,.,.,.,
CN(C)CCCN(C(=O)c1ccco1)c1nc2ccc(F)cc2s1,-5.57*,i,i,i,i,-149.5%*,78.5%*,-39.0%*,84.5%*,63.5%*,i,
CC(C)(C)c1ccc(S(=O)(=O)/N=C2\C=C(NS(=O)(=O)c3ccccc3)C(=O)c3ccccc32)cc1,-6.09*,i,i,i,i,-153.0%*,77.0%*,-30.5%*,89.5%*,81.0%*,i,
COCCN(C(=O)Cn1nnc2ccccc21)C(C(=O)NC1CCCC1)c1cccc(OC)c1OC (stereo not drawn),i,i,i,i,i,.,.,.,.,.,.,
COc1ccc(CCNCC(O)COc2cccc(Br)c2)cc1 (stereo not drawn),-5.46*,i,i,i,i,186.0%*,i,29.5%*,49.5%*,i,.,
COc1ccc(C(=O)Nc2c(-c3cccs3)c(=O)c3ccccc3n2C)cc1,i,i,i,i,i,.,.,.,.,.,.,
Cc1cc(NC(=O)c2ccc3c(c2)C(=O)N(C)C3=O)no1,-6.08*,i,i,i,i,-99.0%*,i,-19.0%*,i,i,i,
O=C(CCC1CCCCC1)NCCN1C2=NC[C@@H](Cc3ccccc3)N2C[C@H]1Cc1ccc(O)cc1,-5.47*,i,i,i,i,i,i,i,i,i,i,
COc1ccccc1C(=O)N1CCCC1(C#N)c1ccccc1 (stereo not drawn),i,i,i,i,i,.,.,.,.,.,.,
CCCCS/C(=C(/C#N)C(N)=O)c1cc2c([nH]1)CCCC2,-5.71*,i,i,i,i,i,i,11.0%*,i,54.5%*,i,
Cc1ccc2nc(N(CCCN(C)C)C(=O)c3ccco3)sc2c1,-7.1*,i,i,i,i,.,.,.,.,78.4%*,i,TRPC4 spec 2=34.0%*;TRPC4 spec=-19.8%*;HEK293 MPD ctr 2-1=i;HEK293 MPD ctr-1=-146.0%*
COc1cccc(NS(=O)(=O)c2ccc3[nH]cc(C(=O)NC4CC4)c(=O)c3c2)c1,-8.87*,i,i,14.3*,i,i,i,i,i,58.0%*,90.5%*,
C#CCOc1ccc2c3c(c(=O)oc2c1)CCCC3,i,i,i,i,i,.,.,.,.,.,.,
N=c1c2c3c(sc2ncn1N)CCC3,i,i,i,i,i,.,.,.,.,.,.,
Cc1cc(C)nc(/N=C(\N)Nc2ccc(C)c([N+](=O)[O-])c2)n1,-5.39*,i,i,i,i,i,i,-19.0%*,35.5%*,i,i,
CCN(CC#CCC(O)(c1ccccc1)C1CCCC1)C(C)C (stereo not drawn),-5.58*,i,i,i,i,188.0%*,i,33.5%*,i,55.5%*,.,
Cc1cc(C)cc(OCC(=O)Nc2cnn(CCCC(=O)O)c2)c1,i,i,i,i,i,.,.,.,.,.,.,
Cc1cc(C)c(C)c(S(=O)(=O)N2CCN(CC(=O)c3c(N)n(Cc4ccccc4)c(=O)n(C)c3=O)CC2)c1C,i,i,i,i,i,.,.,.,.,.,.,
CNC(=S)N1CCN(CCNC2=CC(=O)CC(C)(C)C2)CC1,i,i,i,i,i,.,.,.,.,.,.,
O=Cc1ccc2ccc3cccnc3c2n1,-9.85*,i,i,i,i,-386.0%*,95.0%*,-60.0%*,68.5%*,78.5%*,i,
COc1ccccc1N(CC(=O)NC1CCCCC1)S(C)(=O)=O,i,i,i,i,i,.,.,.,.,.,.,
CC(C)(C)CC(=O)Nc1nnc(C(F)(F)F)s1,i,i,i,i,i,.,.,.,.,.,.,
O=C(/C=C/c1ccc2c(c1)OCO2)Nc1c(C(=O)O)[nH]c2ccccc12,i,i,i,14.5*,i,i,i,16.0%*,i,i,54.0%*,
O=C(NNc1ccc(C(F)(F)F)cc1[N+](=O)[O-])c1ccc(NS(=O)(=O)c2ccc(F)cc2)cc1,-5.39*,i,i,i,i,-112.5%*,i,-25.5%*,62.0%*,63.5%*,i,
COc1ccc2c(c1)S/C(=C\C(=O)c1ccncc1)N2C,-5.91*,i,i,i,i,100.5%*,i,-67.0%*,34.5%*,i,i,
